In test [1] the target is T1, Adenosine receptor A2b (Homo sapiens) (UniProt P29275).
T1 sequence (whole entry): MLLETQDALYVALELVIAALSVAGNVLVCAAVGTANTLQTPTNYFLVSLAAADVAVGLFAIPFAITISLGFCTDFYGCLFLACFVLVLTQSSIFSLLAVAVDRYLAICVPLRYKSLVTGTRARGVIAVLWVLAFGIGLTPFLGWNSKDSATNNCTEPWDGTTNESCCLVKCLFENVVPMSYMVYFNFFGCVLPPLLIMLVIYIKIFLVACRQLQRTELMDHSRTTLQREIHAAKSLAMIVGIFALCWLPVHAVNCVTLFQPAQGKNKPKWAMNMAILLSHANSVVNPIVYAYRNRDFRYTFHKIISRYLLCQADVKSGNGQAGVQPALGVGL
The test is described as follows: Antagonist activity against human adenosine A2B receptor expressed in CHO cells assessed as inhibition of NECA-induced cAMP production at 1 uM by scintillation counting method. It counts as functional, cell-based. Summed up: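 hA2B-transfected CHO cells (1 × 10⁶ cells/assay) in buffered saline-glucose medium with 2 IU/mL adenosine deaminase and Ro 20-1724, preincubated 10 min at 37 °C, stimulated with 200 nM NECA; test compounds at 1 μM, reported as percent inhibition. Stopped with cold 6% TCA, ether-extracted; cAMP measured by competition binding with [3H]cAMP and beef adrenal binding protein.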
A general note: Changes in cAMP serve as a functional read-out for many G protein-coupled receptors.

The target in another test is T2, Adenosine receptor A3 (Homo sapiens, UniProt P0DMS8).
T2 sequence (P0DMS8 whole entry): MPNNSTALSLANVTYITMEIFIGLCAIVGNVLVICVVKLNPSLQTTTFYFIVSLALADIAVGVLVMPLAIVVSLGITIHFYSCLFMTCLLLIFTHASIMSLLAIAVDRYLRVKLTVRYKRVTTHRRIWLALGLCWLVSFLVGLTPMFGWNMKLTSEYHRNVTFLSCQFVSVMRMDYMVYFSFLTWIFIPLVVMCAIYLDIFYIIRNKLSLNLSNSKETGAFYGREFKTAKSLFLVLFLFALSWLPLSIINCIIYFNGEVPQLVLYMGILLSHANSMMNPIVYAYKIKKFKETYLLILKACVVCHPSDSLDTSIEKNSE
Kind of test: Displacement of [125I]AB-MECA from human adenosine A3 receptor expressed in CHO cell membranes incubated for 120 mins by scintillation counting method. Summed up: (§1)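 Membranes from hA3-CHO cells (50 μg protein/assay), pretreated with 2 IU/mL adenosine deaminase. Incubated with 0.5 nM [125I]AB-MECA in 50 mM Tris HCl, 10 mM MgCl2, 1 mM EDTA, pH 7.4, with six to eight compound concentrations; percent inhibition taken at 1 μM. Ki from IC50 by Cheng–Prusoff, means of four assays in duplicate.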
In general terms: Displacement assays read how much labelled ligand stays bound in the presence of the test substance.

The target of test [2] is T3, Adenosine receptor A1 (Homo sapiens) (UniProt P30542).
T3 sequence (whole entry): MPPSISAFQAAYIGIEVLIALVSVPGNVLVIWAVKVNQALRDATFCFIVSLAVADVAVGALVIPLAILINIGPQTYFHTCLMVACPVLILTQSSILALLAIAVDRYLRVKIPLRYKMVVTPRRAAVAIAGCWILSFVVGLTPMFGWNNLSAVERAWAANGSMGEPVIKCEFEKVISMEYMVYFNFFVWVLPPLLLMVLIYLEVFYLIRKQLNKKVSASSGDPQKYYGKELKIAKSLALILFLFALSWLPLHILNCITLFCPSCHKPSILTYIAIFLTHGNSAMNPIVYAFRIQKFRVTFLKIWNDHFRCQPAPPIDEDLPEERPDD
Kind of test: Displacement of [3H]DPCPX from human adenosine A1 receptor expressed in CHO cell membranes at 1 uM incubated for 120 mins by scintillation counting method. The procedure, abridged:
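Membranes from hA1-CHO cells (50 μg protein/assay), pretreated with adenosine deaminase 2 IU/mL, 30 min at 37 °C. Incubated with 1 nM [3H]DPCPX in 50 mM Tris HCl pH 7.4 for 120 min at 25 °C. Nonspecific binding defined with 1 μM DPCPX. Test compounds at 1 μM, reported as percent inhibition. Separation by GF/B filtration; read by scintillation counting.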

Test [3] deals with Adenosine receptor A2a (Homo sapiens) (UniProt P29274). The test is described as follows: Displacement of [3H]ZM241385 from human adenosine A2A receptor expressed in CHO cell membranes at 1 uM incubated for 60 mins by scintillation counting method. The procedure, abridged:
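Membranes from hA2A-CHO cells (50 μg protein/assay), deaminase-treated. Incubated with 1 nM [3H]ZM241385 in 50 mM Tris HCl, 10 mM MgCl2, pH 7.4 for 60 min at 4 °C. Nonspecific binding defined with 1 μM ZM241385. Test compounds at 1 μM, reported as percent inhibition. Filter separation; scintillation counting.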

Test [4] concerns the target T4, Adenosine receptor A3 (Homo sapiens) (UniProt P0DMS8).
T4 sequence (whole entry): T2 sequence (P0DMS8 whole entry)
Kind of test: Displacement of [125I]AB-MECA from human adenosine A3 receptor expressed in CHO cell membranes at 1 uM incubated for 120 mins by scintillation counting method. The procedure, abridged: as §1

pKi: −log10 of the molar value.

What is called inhibition is the change of the read-out against control, counted positive when it falls. The term pKi denotes −log10 of the Ki, conventionally taken in molar units. Higher therefore signals a low Ki.

Chain of Adenosine receptor A2a (Homo sapiens) (P29274 whole entry): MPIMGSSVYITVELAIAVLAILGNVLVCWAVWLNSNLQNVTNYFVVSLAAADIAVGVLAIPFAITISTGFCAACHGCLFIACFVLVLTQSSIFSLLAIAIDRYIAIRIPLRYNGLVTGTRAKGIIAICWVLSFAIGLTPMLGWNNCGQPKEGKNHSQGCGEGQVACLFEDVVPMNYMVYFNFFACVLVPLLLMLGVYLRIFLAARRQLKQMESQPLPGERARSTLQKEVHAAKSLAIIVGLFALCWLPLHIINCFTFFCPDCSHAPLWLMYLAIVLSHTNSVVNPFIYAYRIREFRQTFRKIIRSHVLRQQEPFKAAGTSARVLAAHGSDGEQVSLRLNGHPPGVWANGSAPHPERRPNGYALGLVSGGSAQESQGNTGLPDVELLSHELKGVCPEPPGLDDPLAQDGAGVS

Regarding `Cc1ccc(-c2nc3c(=O)[nH]c(C)nc3s2)cc1`, the figures for the inhibition in test [1], in test [2] and in test [3] were 3%, 17% and 2%, respectively. Besides, the pKi at Adenosine receptor A3 was 7.48.
As for `COc1cccc(-c2nc3c(=O)[nH]c(C)nc3s2)c1`, the inhibition was found to be 4% in test [1], 28% in test [4], 1% in test [2] and 12% in test [3].
For `Cc1nc2sc(-c3ccco3)nc2c(=O)[nH]1` the same measures were 2%, 20%, 37% and 1%.
Consider `Cc1nc2sc(-c3cccc(Cl)c3)nc2c(=O)[nH]1`, for which the values for the inhibition in test [1], in test [2] and in test [3] were 1%, 24% and 10%, respectively. For the same compound, on Adenosine receptor A3, the negative-log Ki (pKi) is 6.08.
Regarding `Cc1nc2sc(-c3cccc(F)c3)nc2c(=O)[nH]1`, the inhibition in test [1], in test [2] and in test [3] was 1% in each case. Also, at Adenosine receptor A3, the pKi is 6.96.
On to `Cc1nc2sc(-c3ccc(C(F)(F)F)cc3)nc2c(=O)[nH]1`, for which the inhibition in test [1] stood at 1%; in test [4], 32%; in test [2], 1%; in test [3], 37%.
`Cc1cccc(-c2nc3c(=O)[nH]c(C)nc3s2)c1`: the inhibition came to 1% in test [1], 1% in test [2] and 31% in test [3]. For the same compound, the pKi on Adenosine receptor A3 was 6.42.
Consider `Cc1nc2sc(Nc3cccc(Cl)c3)nc2c(=O)[nH]1`, for which the inhibition came out at 1% in test [1], 48% in test [4], 44% in test [2] and 21% in test [3].
For `Cc1nc2sc(Nc3ccc(Cl)cc3)nc2c(=O)[nH]1` the same measures were 1%, 49%, 33% and 18%.
`CCOc1nc(C)nc2sc(Nc3cccc(OC)c3)nc12`: the inhibition in test [1] stood at 1%; in test [2], 3%; in test [3] it was 25%. The compound also showed a pKi at Adenosine receptor A3 of 6.96.
Take `COc1cccc(Nc2nc3c(=O)[nH]c(C)nc3s2)c1`: the figures for the inhibition in test [1], in test [2] and in test [3] were 1%, 8% and 1%, respectively. On Adenosine receptor A3, this compound showed a negative-log Ki (pKi) of 6.95.
Regarding `CCOc1nc(C)nc2sc(-c3ccc(C)cc3)nc12`, the inhibition is 1% in test [1], 5% in test [4], 1% in test [2] and 1% in test [3].
For `Cc1nc2sc(Nc3ccccc3)nc2c(=O)[nH]1`, the inhibition in test [1] amounted to 1%; in test [4], 45%; in test [2], 24%; in test [3], 14%.
For `CCOc1nc(C)nc2sc(-c3ccc(Cl)cc3)nc12` the same measures were 1%, 10%, 6% and 9%.
As for `COc1ccc(Nc2nc3c(=O)[nH]c(C)nc3s2)cc1`, the inhibition in test [1] worked out at 1%; in test [4], 36%; in test [2] it was 1%; in test [3], 1%.
Regarding `Cc1nc2sc(-c3ccncc3)nc2c(=O)[nH]1`, the inhibition is 1% in test [1], 15% in test [4], 1% in test [2] and 1% in test [3].
In the case of `Cc1nc2sc(Nc3ccc(Cl)c(Cl)c3)nc2c(=O)[nH]1`, the inhibition in test [1] came out at 1%; in test [4], 25%; in test [2], 30%; in test [3], 16%.
As for `Cc1nc2sc(Cc3ccccc3)nc2c(=O)[nH]1`, the inhibition in test [1] is 1%; in test [2], 11%; in test [3], 1%. This compound also gave a negative-log Ki (pKi) on Adenosine receptor A3 of 6.37.
Turning to `Cc1nc2sc(-n3cccc3)nc2c(=O)[nH]1`, the figures for the inhibition in test [1], in test [2] and in test [3] were 3%, 1% and 9%, respectively. The compound further had a negative logarithm of the Ki (pKi) on Adenosine receptor A3 of 6.64.
Turning to `Cc1nc2sc(-c3ccc(O)cc3)nc2c(=O)[nH]1`, the inhibition in test [1] was 1%; in test [4], 15%; in test [2], 1%; in test [3] it was 1%.
As to `Cc1nc2sc(-c3ccc(C(=O)O)cc3)nc2c(=O)[nH]1`, the inhibition in test [1], in test [4], in test [2] and in test [3] was 1% in each case.
With `CCOc1nc(C)nc2sc(-c3ccccc3)nc12`, the inhibition in test [1] turned out to be 1%; in test [4], 6%; in test [2], 11%; in test [3], 1%.
As for `CCOc1nc(C)nc2sc(Nc3ccccc3)nc12`, the inhibition in test [1] worked out at 1%; in test [4], 45%; in test [2], 2%; in test [3], 3%.
`Cc1ccc(Nc2nc3c(=O)[nH]c(C)nc3s2)cc1`: the inhibition in test [1] came out at 1%; in test [4], 47%; in test [2] it was 20%; in test [3], 18%.
As to `Cc1nc2sc(-n3ccnc3)nc2c(=O)[nH]1`, the inhibition amounted to 1% in test [1], 8% in test [4], 1% in test [2] and 1% in test [3].
In the case of `Cc1nc2sc(-c3cccnc3)nc2c(=O)[nH]1`, the inhibition in test [1] came to 1%; in test [4], 33%; in test [2], 1%; in test [3], 1%.
On to `Cc1cccc(Nc2nc3c(=O)[nH]c(C)nc3s2)c1`, for which the inhibition stood at 1% in test [1], 12% in test [2] and 8% in test [3]. On Adenosine receptor A3, this compound gave a pKi of 6.35.
Regarding `COc1ccc(-c2nc3c(=O)[nH]c(C)nc3s2)cc1`, the inhibition in test [1] is 3%; in test [2], 10%; in test [3], 1%. This compound also showed a pKi at Adenosine receptor A3 of 7.42.
Regarding `Cc1nc2sc(-c3ccc(F)cc3)nc2c(=O)[nH]1`, the inhibition stood at 17% in test [1], 1% in test [2] and 15% in test [3]. The pKi on Adenosine receptor A3 was 6.97.
For the compound `Cc1nc2sc(-c3cccc(C(F)(F)F)c3)nc2c(=O)[nH]1`, the inhibition came out at 17% in test [1], 15% in test [4], 1% in test [2] and 15% in test [3].
As for `Cc1nc2sc(-c3cccs3)nc2c(=O)[nH]1`, the inhibition in test [1] is 1%; in test [2] it was 4%; in test [3], 1%. Moreover, the negative logarithm of the Ki (pKi) at Adenosine receptor A3 is 6.61.

Source of the values: ChEMBL document CHEMBL3414467, “Exploring the 7-oxo-thiazolo[5,4-d]pyrimidine core for the design of new human adenosine A3 receptor antagonists. Synthesis, molecular modeling studies and pharmacological evaluation” (Eur J Med Chem, 2015).
